Two compounds from ChEMBL document CHEMBL2021854, “2-Aminopyrimidine based 4-aminoquinoline anti-plasmodial agents. Synthesis, biological activity, structure-activity relationship and mode of action studies” (Eur J Med Chem, 2012) can be followed below.

For one series, the system named is Felid alphaherpesvirus 1. As to the kind of experiment: Antiviral activity against Feline herpesvirus infected in cat CRFK cells assessed as inhibition of virus-induced cytopathic effect after 4 days by colorimetric formazan-based MTS assay. Type of series: functional, organism-based. The following applies: Felid alphaherpesvirus 1, CRFK, 96 h. In general terms: Damage to the host cells serves as the signal in cytopathic effect assays.

Series [1] in a line: Inhibition of beta-hematin formation assessed as Ferriprotoporphyrin IX biomineralisation after 24 hrs. It is filed as functional. The method, boiled down:
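Hemin (0.5 mg/ml in DMSO) was mixed with 0.5 M sodium acetate pH 4.4 and compound, then incubated for 24 h at 37 °C. The pellet was washed with DMSO to remove unreacted hemin and dissolved in 0.1 N NaOH, with A405 read. Percent inhibition was taken versus solvent control, and IC50 by curve fitting.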

Series [2] can be described thus: Cytotoxicity against human HeLa cells assessed as minimum compound concentration required to causes microscopically detectable alteration of normal cell morphology. Type of series: cell-based. The essentials: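 Confluent, non-proliferating cell cultures were exposed to the compounds. The endpoint was the minimum concentration producing a microscopically detectable alteration of normal cell morphology.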

The subject of series [3] is Plasmodium falciparum. As to the kind of experiment: Ratio of chloroquine IC50 to compound IC50 for chloroquine-sensitive Plasmodium falciparum K1. Type of series: functional.
Series [4] relates to Influenza B virus. As to the kind of experiment: Antiviral activity against Influenza B virus infected in MDCK cells assessed as reduction visual scoring of virus-induced cytopathogenicity after 4 days. Type of series: functional, organism-based. The following applies: 96 h. The method, boiled down:
(§1)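 MDCK monolayers infected with 100 CCID50 of influenza A (H1N1 or H3N2) or influenza B, with varying compound concentrations. Cytopathicity read when untreated infected controls reached complete CPE.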

In another series the test system is Human respirovirus 3. As to the kind of experiment: Antiviral activity against Parainfluenza-3 virus infected in african green monkey Vero cells assessed as inhibition of virus-induced cytopathogenicity after 4 days. It is filed as functional, organism-based. The settings on record: Human respirovirus 3, Vero, 96 h. The essentials: (§2)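 Confluent HEL, Vero or HeLa monolayers were inoculated with 100 CCID50 of virus in the presence of varying concentrations of compound. Cytopathicity was scored when it reached completion in untreated, virus-infected control cultures.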

A further series has as its system MDCK. As to the kind of experiment: Cytotoxicity against MDCK cells assessed as cell viability by colorimetric formazan-based MTS assay. Further details: species or system Canis lupus familiaris. The settings on record: dog, mdck. The essentials: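 Cytotoxicity on MDCK cells; 50% cytotoxic concentration from cell viability measured by colorimetric formazan-based MTS assay.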
(In general: Tetrazolium assays rely on reduction of a dye to a coloured formazan, in cell work by metabolically active cells.)

For another series, the system named is Influenza A virus. As to the kind of experiment: Antiviral activity against Influenza A virus H1N1 infected in MDCK cells assessed as reduction visual scoring of virus-induced cytopathogenicity after 4 days. It is filed as functional, organism-based. The following applies: 96 h. The essentials:
as §1

The subject of another series is mu-oxodimeric heme. As to the kind of experiment: Binding affinity to mu-oxo heme in HEPES buffer at pH 5.8 by UV-visible spectrophotometry analysis.
For series [5], the system named is Nucleic Acid. As to the kind of experiment: Binding affinity to calf thymus DNA after 5 mins by spectrofluorometric analysis. It is filed as nucleic-acid assay. The following applies: Bos taurus. The essentials:
(§3)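 Steady-state fluorescence titration at ambient temperature: compound held at 30 μM while DNA was varied (0.3–70 μM), working solutions diluted in methanol. Excitation 320 nm, emission 380 nm, slit 5 nm. Log K was calculated from quenching of the 380 nm emission.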

Series [6] concerns Plasmodium falciparum. As to the kind of experiment: Resistant factor, ratio of IC50 for chloroquine-resistant Plasmodium falciparum K1 to IC50 for chloroquine-sensitive Plasmodium falciparum 3D7. Type of series: functional. The essentials:
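Resistance factor computed as IC50 against K1 divided by IC50 against 3D7, both from the [3H]hypoxanthine incorporation assay.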

In another series the test system is Coxsackievirus B4. As to the kind of experiment: Antiviral activity against Coxsackie virus B4 infected in human HeLa cells assessed as inhibition of virus-induced cytopathogenicity after 4 days. Type of series: functional, organism-based. The settings on record: Enterovirus B, 96 h. The essentials: as §2
The subject of series [7] is Human immunodeficiency virus 1. As to the kind of experiment: Antiviral activity against HIV1 infected in human CEM cells assessed as inhibition of virus-induced cytopathic effect after 4 days. The settings on record: Human immunodeficiency virus 1, CCRF-CEM, 96 h. It is filed as functional, organism-based. The method, boiled down: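 CEM T-lymphocytes (~3 × 10^5 cells/ml) were infected with HIV-1 IIIB or HIV-2 ROD at ~100 CCID50, then immediately plated with a range of compound concentrations. Giant cell formation was scored microscopically after 4 days at 37 °C. Cytostatic activity was tested in parallel in uninfected CEM cells.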

The subject of a further series is Human alphaherpesvirus 2. As to the kind of experiment: Antiviral activity against HSV2 G infected in HEL cells assessed as inhibition of virus-induced cytopathogenicity after 4 days. Type of series: functional, organism-based. The following applies: Human alphaherpesvirus 2, strain G, 96 h. The essentials: as §2
The subject of series [8] is Influenza B virus. As to the kind of experiment: Antiviral activity against Influenza B virus infected in MDCK cells assessed as inhibition of virus-induced cytopathogenicity after 4 days by colorimetric formazan-based MTS assay. Type of series: functional, organism-based. The following applies: 96 h.
Series [9] deals with Nucleic Acid. As to the kind of experiment: Binding affinity to Escherichia coli pUC18 DNA by spectrofluorometric analysis. It is filed as nucleic-acid assay. The essentials:
as §3

The subject of series [10] is Nucleic Acid. As to the kind of experiment: Binding affinity to calf thymus DNA assessed as melting temperature. Type of series: nucleic-acid assay. The following applies: Bos taurus. The method, boiled down:
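CT DNA (151 μM NP) was heated with or without compound at a 5:1 DNA:drug ratio in 40% DMSO/TE buffer pH 7.4 with 0.5 mM NaCl. Absorbance at 260 nm was followed with a 0.5 °C/min ramp to obtain Tm.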

In series [11] the test system is Plasmodium falciparum. As to the kind of experiment: Ratio of chloroquine IC50 to compound IC50 for chloroquine-sensitive Plasmodium falciparum 3D7. It is filed as functional.

A word on the EC50: it is the concentration needed to bring the measured effect to its halfway point. As usually defined, the IC50 is the concentration needed to halve the response being measured. For orientation: CC50 means the concentration giving 50% cytotoxicity. In the case of `Cc1nc(NCCCCNc2ccnc3cc(Cl)ccc23)nc(-c2ccccc2[N+](=O)[O-])c1C(=O)OC(C)C`, the EC50 is above 20000 nM in the series with Felid alphaherpesvirus 1; above 800 nM in the series with Influenza B virus [4]; above 20000 nM in the series with Human respirovirus 3; above 800 nM with Influenza A virus; above 20000 nM in the series with Coxsackievirus B4; above 2000 nM in series [7]. Moreover, the EC50 in the series on Human alphaherpesvirus 2 was above 4000 nM; in the series on Influenza B virus [8], above 800 nM. The IC50 in series [1] is 2000 nM. Also, in series [1], the inhibition result was “Dose-dependent effect”. Besides, in series [2], the MCC was 100 µM. The “Ratio IC50” value worked out at 56 with Plasmodium falciparum [3], 0.2 in the series on Plasmodium falciparum [6] and 56 with Plasmodium falciparum [11]. The CC50 with MDCK was determined as 2300 nM. Moreover, the values for the log Ks in the series with mu-oxodimeric heme, in the series with Nucleic Acid [5] and with Nucleic Acid [9] were 6.31, 3.39 and 5.27, respectively. Also, in the series with Nucleic Acid [10], the Tm amounted to 62.5 °C.
Turning to `CCOC(=O)c1c(C)nc(NCCCCNc2ccnc3cc(Cl)ccc23)nc1-c1ccccc1`, the EC50 was above 4000 nM in the series on Felid alphaherpesvirus 1; above 160 nM in the series with Influenza B virus [4]; above 100000 nM in the series on Human respirovirus 3; above 160 nM in the series with Influenza A virus; above 100000 nM with Coxsackievirus B4; above 2000 nM in [7]. In addition, the EC50 was above 100000 nM in the series on Human alphaherpesvirus 2 and above 160 nM in the series on Influenza B virus [8]. Also, the MCC in [2] was above 100 µM. Also, the CC50 with MDCK was found to be 900 nM. Besides, the log Ks in the series with mu-oxodimeric heme turned out to be 6.09; with Nucleic Acid [5], 4.67. Moreover, the “Ratio IC50” value in the series with Plasmodium falciparum [6] was 0.129. Besides, the Tm in the series with Nucleic Acid [10] turned out to be 63 °C.
